PKA-R2B activ – activators of human PKA-R2B complex; activation, % at 11.4 µM; PKA-R2B holoenzyme dissociation, Cy5-IP20 fluorescence polarization; R2B truncated from residue 108, S112A mutant; 0% DMSO only, 100% 113 µM cGMP; 340,000 tested, 0.079% active; AID 504700; P22694+P31323;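 active means activation above a cutoff set at the mean over all compounds plus 3 SD, cut at about 18% in these data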;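 further: higher means more holoenzyme dissociation and a rise in polarization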
Target sequence (P31323 whole entry, looked up, other chains not shown, the tested form may be a part): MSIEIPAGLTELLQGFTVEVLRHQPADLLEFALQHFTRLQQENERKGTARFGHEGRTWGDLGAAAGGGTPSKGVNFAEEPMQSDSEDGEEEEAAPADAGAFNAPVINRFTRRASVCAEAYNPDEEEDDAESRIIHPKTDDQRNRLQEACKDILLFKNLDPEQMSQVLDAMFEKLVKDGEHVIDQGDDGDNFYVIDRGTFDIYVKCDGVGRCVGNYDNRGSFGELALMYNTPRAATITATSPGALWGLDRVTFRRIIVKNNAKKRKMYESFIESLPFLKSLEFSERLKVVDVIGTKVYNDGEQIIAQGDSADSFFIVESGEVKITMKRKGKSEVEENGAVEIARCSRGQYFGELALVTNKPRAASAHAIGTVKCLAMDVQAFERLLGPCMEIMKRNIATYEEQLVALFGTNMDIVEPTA
NR2E3 ag-1 – agonists of human nuclear receptor NR2E3 | Q9Y5X4 | GST-NR2E3/biotin-RetCOR TR-FRET, 1536-well | inhibition of corepressor binding, % at 4.78 µM | 320,000 tested, 0.12% active;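 active means percent inhibition above the cutoff of mean plus 3 SD of all tested compounds, set per screening campaign, cut at about 20% in these data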;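 further: 0% = DMSO wells and 100% = biotin wells as full block of FRET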
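Material: NR2E3–RetCOR corepressor complex / Incubation: Compound–protein incubation for 5 h at 4 °C / Dosing: compound at 4.8 µM, single dose / Detection: time-resolved FRET / Benchmarks: high control biotin, low control 0.6% DMSO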
PKA-R1A act – activators of PKA-R1A complex; P00514+P68181; PKA-R1A dissociation, Cy5-IP20 fluorescence polarization; scaled: DMSO 0%, 113 µM cGMP 100%; activation, % at 11.4 µM; 340,000 tested, 0.083% active; AID 504707;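 active means percent activation above the mean of all tested compounds plus 3 SD, cut at about 19% in these data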;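 further: higher means more PKAc released from R1A so a rise in polarization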
NR2E3 ag-2 – activates human NR2E3 receptor. Q9Y5X4. CHO-S Gal4-NCOR/VP16-NR2E3 two-hybrid, luciferase. inhibition of corepressor binding, % at 3.98 µM. 360,000 tested, 0.35% active. AID 602229;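 active means inhibition above the mean of all tested compounds plus 3 SD, cut at about 70% in these data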;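 further: 0% = DMSO with NR2E3 transfected cells and 100% = cells lacking NR2E3 construct; higher means lower luciferase signal from less NR2E3 corepressor binding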
Rev-erbA mod – modulates human Rev-erb alpha binding to DNA; Rev-erbα–FITC-DNA binding, fluorescence polarization, 90 min; P20393; 370,000 tested, 0.79% active; activity, % at 10 µM;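 active means activity above about 14%, limit read from the data; passing the limit was not always enough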;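 further: 0% = DMSO wells with 35 nM protein and 100% = DMSO wells with 750 nM protein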
PG9 binder – small molecules binding HIV-1 gp120 antibody PG9 | TR-FRET gp120-PG9 antibody binding | AID 624416 | 360,000 tested, 0.43% active | inhibition, % at 6.7 µM; in the data active means inhibition above about 8.5%
Rev-erbA confirm – Rev-erb alpha (human) modulation, hit confirmation | shares compounds with Rev-erbA mod | Rev-erb alpha FITC-DNA binding, fluorescence polarization, 90 min | 3,000 tested, 61% active | AID 1259319 | activation, % at 25 µM;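 active means activation at or above a set limit, or at least 3 SD above the negative control mean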;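 further: 0% = 35 nM protein with DMSO and 100% = 750 nM protein high control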
RORg counter – affects RORgamma DNA binding in a Rev-erb alpha counter-screen; shares compounds with Rev-erbA mod; purified RORgamma protein-FITC-DNA binding, fluorescence polarization; IC50, µM; 910 tested, 8% active; AID 1259320;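 active means Compounds whose fitted half-maximal concentration for disrupting protein-DNA binding is below 10 micromolar; the record names Rev-erb in its text, so the target is in doubt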
Starred values were filed as active, the others as inactive. In the library only some 1.6% were active in any assay of this set; here they are far more common.

Screening CCCOc1cccc(C2/C(=C(\O)c3ccc4c(c3)OCCO4)C(=O)C(=O)N2CCCn2ccnc2)c1 (configuration not stated) returned PKA-R2B activ 5, NR2E3 ag-1 7, PKA-R1A act 3, NR2E3 ag-2 3, Rev-erbA mod 4 and PG9 binder 0.
Screening COc1ccc(CN2CN3Cc4cc(F)ccc4C3CS2(=O)=O)cc1 (configuration not stated) returned Rev-erbA mod 7.
CCC(C)Sc1ccc(-c2nc3ccc(Cl)cn3c2NCc2ccccc2)cc1 (configuration not stated) was read as PKA-R2B activ 6, PKA-R1A act 1, NR2E3 ag-2 -20, Rev-erbA mod 26*, PG9 binder 1 and Rev-erbA confirm 15.
For CC(C)[C@H](N)C(=O)N[C@H](C(=O)N1CCC2CCN(S(=O)(=O)c3ccccc3)CC21)C(C)C (some centres not stated) the results were Rev-erbA mod 3.
`CCCC(=O)c1ccc(N2CCN(C(=O)c3ccccc3)CC2)c(F)c1` gave PKA-R2B activ -1, NR2E3 ag-1 2, PKA-R1A act 0, NR2E3 ag-2 18, Rev-erbA mod -3 and PG9 binder -2.
For COc1ccc(CC(=O)NCCc2ccc(S(N)(=O)=O)cc2)cc1 the results were PKA-R2B activ 2, NR2E3 ag-1 -1, PKA-R1A act -4, NR2E3 ag-2 -5, Rev-erbA mod -1 and PG9 binder 1.
Screening Clc1ccc(-n2c(SCc3cccc4ccccc34)nnc2-c2ccccc2)cc1 returned Rev-erbA mod 3.
`COC(=O)c1ccc(C(=O)OC)c(NC(=O)N2c3ccccc3Sc3ccccc32)c1` gave PKA-R2B activ -7, NR2E3 ag-1 5, PKA-R1A act -5, NR2E3 ag-2 -19, Rev-erbA mod 26*, PG9 binder -1, Rev-erbA confirm 47* and RORg counter >40.
`CCC(=O)c1ccc(OCC(=O)Nc2ccccc2C(=O)NC2CC2)cc1` gave PKA-R2B activ 4, NR2E3 ag-1 5, PKA-R1A act 12, NR2E3 ag-2 -7, Rev-erbA mod 22*, PG9 binder -2, Rev-erbA confirm 96* and RORg counter inactive.
Cc1cccc(N2C(=O)CC(Sc3nc(C)cc(C)n3)C2=O)c1 (configuration not stated) was read as PKA-R2B activ 1, NR2E3 ag-1 2, PKA-R1A act -3, NR2E3 ag-2 3, Rev-erbA mod 1 and PG9 binder -1.
`Cc1cccc(-c2nc3c(c(=O)c4ccccc4n3C)c(=O)n2-c2ccccc2)c1` gave PKA-R2B activ 1, NR2E3 ag-1 1, PKA-R1A act -7, NR2E3 ag-2 -21, Rev-erbA mod 40*, PG9 binder -1 and Rev-erbA confirm 29*.
Screening Cc1cccc(CSc2nc3ccncc3n2CC(=O)Nc2cc(C)cc(C)c2)c1 returned PKA-R2B activ 4, NR2E3 ag-1 1, PKA-R1A act 1, NR2E3 ag-2 -28, Rev-erbA mod 29*, PG9 binder -2 and Rev-erbA confirm 13*.
Screening COc1ccc(-n2nc3ccc(NS(C)(=O)=O)cc3n2)cc1Cl returned PKA-R2B activ 10, NR2E3 ag-1 -1, PKA-R1A act -5, NR2E3 ag-2 -76, Rev-erbA mod 23*, PG9 binder 5 and Rev-erbA confirm 18*.
COc1cccc(CNC(=O)C[C@H]2CC[C@H]3[C@@H](COc4ccc(NC(=O)c5cccs5)cc4C(=O)N3C)O2)c1 was read as Rev-erbA mod 60*, Rev-erbA confirm 43* and RORg counter >40.
For CCCCOc1ccc(C(=O)n2ccc3ccc(-c4ccc5ccn(Cc6ccccc6)c5c4)cc32)cc1 the results were Rev-erbA mod 40*, Rev-erbA confirm 45* and RORg counter >40.
For COc1ccc(CC2CCN(c3ncnc4sccc34)CC2)cc1 the results were Rev-erbA mod -3.
Cc1ccc(S(=O)(=O)N2CCOCC2)cc1C(=O)N1CCC(Cc2ccccc2)CC1 was read as PKA-R2B activ -7, NR2E3 ag-1 -1, PKA-R1A act -8, NR2E3 ag-2 12, Rev-erbA mod -2 and PG9 binder -1.
`Cc1cccc(NC(=O)CSc2nnc(SCc3ccc(Cl)cc3)s2)c1` gave Rev-erbA mod 4.
Screening Cc1cccc2c(C(=O)n3cccn3)cc(-c3ccccc3Cl)nc12 returned PKA-R2B activ 8, NR2E3 ag-1 1, PKA-R1A act 1, NR2E3 ag-2 -13, Rev-erbA mod 31*, PG9 binder 2 and Rev-erbA confirm 7.
`N#Cc1c(-c2ccccc2)cc(-c2ccccc2)nc1SCc1nnc(-c2ccccc2)o1` gave PKA-R2B activ 1, NR2E3 ag-1 2, PKA-R1A act -15, NR2E3 ag-2 -9, Rev-erbA mod 50*, PG9 binder 0 and Rev-erbA confirm 24*.
For CCCC[C@@H]1C=C(C(=O)O)[C@H](c2ccc(CC)cc2)N1S(=O)(=O)c1ccc(C)cc1 the results were PKA-R2B activ 0, PKA-R1A act -1, NR2E3 ag-2 -11, Rev-erbA mod -1 and PG9 binder 0.
Screening CCOC(=O)[C@@]12CN(C(=O)OC(C)(C)C)CC=C1N(Cc1ccc(OC)cc1)C(=O)[C@H]2CC(=O)NCC12CC3CC(CC(C3)C1)C2 returned Rev-erbA mod -2.
O=S(=O)(NCCOc1ccccc1F)c1cccc(Br)c1 was read as PKA-R2B activ -4, NR2E3 ag-1 3, PKA-R1A act -15, NR2E3 ag-2 -1, Rev-erbA mod 18*, PG9 binder -2 and Rev-erbA confirm 2.
`CCCCN1CN2Cc3ccccc3C2CS1(=O)=O` (configuration not stated) gave Rev-erbA mod 2.
CC1=C/C(=C(/c2ccc(O)c(C)c2)c2ccccc2S(=O)(=O)O)C=CC1=O was read as PKA-R2B activ 0, NR2E3 ag-1 2, PKA-R1A act -11, NR2E3 ag-2 -8, Rev-erbA mod -4 and PG9 binder -6.
Screening O=C(Nc1ccc(Cl)c(Cl)c1)C1CCCN1S(=O)(=O)c1cccc2cccnc12 (configuration not stated) returned Rev-erbA mod -2.
Screening CCCCC1=CC2=C(c3ccco3)C(=O)C(C)(OC(=O)c3ccc(OC)cc3)C(=O)C2=CN1Cc1ccco1 (configuration not stated) returned PKA-R2B activ 6, NR2E3 ag-1 17, PKA-R1A act -12 and NR2E3 ag-2 -35.

Bioassay records from PubChem BioAssay.
